{"data": "Measured values from different studies", "organism": "Plasmodium falciparum", "read-out": "parasite growth", "method": "SYBR Green", "note": "Each line is one published result; the experiments were not run side by side."}
{"Compound": "CCCCCCNCC(O)c1cc(Cl)cc2c1-c1ccc(Cl)cc1C2 (racemic)", "strain": "W2", "time": "48 h", "setting": "drug-resistant strain, blood stage", "endpoint": "IC50", "result": "6 nM"}
{"Compound": "CC(C)C[C@H](NC(=O)[C@H](Cc1ccccc1)NC(=O)c1cnccn1)B(O)O", "strain": "DD2", "setting": "blood stage", "endpoint": "EC50", "result": "41 nM"}
{"Compound": "CCCCCNC[C@H](O)c1cc(Cl)cc2c1-c1ccc(Cl)cc1C2", "strain": "W2", "time": "48 h", "setting": "drug-resistant strain, blood stage", "endpoint": "IC50", "result": "3.7 nM"}
{"Compound": "CC(C)C[C@@H](C=O)NC(=O)[C@H](CC(C)C)NC(=O)[C@H](CC(C)C)NC(=O)OCc1ccccc1", "strain": "DD2", "setting": "blood stage", "endpoint": "EC50", "result": "69 nM"}
{"Compound": "CCCN(CCc1cccs1)[C@H]1CCc2c(O)cccc2C1", "strain": "DD2", "time": "48 h", "setting": "drug-resistant strain, blood stage", "endpoint": "IC50", "result": "9270 nM"}
{"Compound": "Cn1cc2c3c1C(=O)C(N)=CC3=NCC2", "strain": "DD2", "setting": "blood stage", "endpoint": "IC50", "result": "3550 nM"}
{"Compound": "COCC(=O)N1CCC[C@H](C(=O)NCc2nc(-c3ccc(C#N)cc3)cs2)C1", "strain": "DD2", "time": "72 h", "setting": "blood stage", "endpoint": "EC50", "result": "18 nM"}
{"Compound": "O[C@H](CN1CCN(C(c2ccccc2)c2ccccc2)CC1)c1cc(Cl)cc2c1-c1ccc(Cl)cc1C2", "strain": "W2", "time": "48 h", "setting": "drug-resistant strain, blood stage", "endpoint": "IC50", "result": "70.2 nM"}
{"Compound": "COc1ccccc1C(=O)/C=C/c1cn(Cc2cn(-c3ccnc4cc(Cl)ccc34)nn2)c2ccccc12", "strain": "3D7", "tested at": "10 µM", "setting": "blood stage", "endpoint": "inhibition", "result": "> 50%"}
{"Compound": "CCCCCCCNCC(O)c1cc(Cl)cc2c1-c1ccc(Cl)cc1C2 (racemic)", "strain": "W2", "time": "48 h", "setting": "drug-resistant strain, blood stage", "endpoint": "IC50", "result": "18.6 nM"}
{"Compound": "COCC(=O)N1CCC[C@H](C(=O)NCc2nc(-c3ccccc3)cs2)C1", "strain": "DD2", "setting": "blood stage", "endpoint": "EC50", "result": "69 nM"}
{"Compound": "Cn1cc2c3c1C(=O)C(NCCc1ccc(O)cc1)=CC3=NCC2", "strain": "3D7", "setting": "blood stage", "endpoint": "IC50", "result": "3310 nM"}
{"Compound": "CC(O)(CS(=O)(=O)c1ccc(F)cc1)C(=O)Nc1ccc(C#N)c(C(F)(F)F)c1 (stereo not drawn)", "strain": "DD2", "time": "48 h", "setting": "drug-resistant strain, blood stage", "endpoint": "IC50", "result": "> 10000 nM"}
{"Compound": "O=C1C=C2NCCc3c[nH]c(c32)C1=O", "strain": "3D7", "setting": "blood stage", "endpoint": "IC50", "result": "29600 nM"}
{"Compound": "O=Cc1cn(Cc2cn(-c3ccnc4cc(Cl)ccc34)nn2)c2ccccc12", "strain": "3D7", "tested at": "10 µM", "setting": "blood stage", "endpoint": "inhibition", "result": "24.5%"}
{"Compound": "C[N+]1=C2C=C(N)C(=O)c3[nH]cc(c32)CC1", "strain": "3D7", "setting": "blood stage", "endpoint": "IC50", "result": "196 nM"}
{"Compound": "O[C@H](CNCCN1CCN(C(c2ccccc2)c2ccccc2)CC1)c1cc(Cl)cc2c1-c1ccc(Cl)cc1C2", "strain": "W2", "time": "48 h", "setting": "drug-resistant strain, blood stage", "endpoint": "IC50", "result": "13 nM"}
{"Compound": "C[N+]1=C2C=C(NCCc3ccc(O)cc3)C(=O)c3[nH]cc(c32)CC1", "strain": "W2", "setting": "blood stage", "endpoint": "IC50", "result": "32.3 nM"}
{"Compound": "CCN(CC)CCCC(C)Nc1ccnc2cc(Cl)ccc12 (stereo not drawn)", "cell line": "MDR", "strain": "TM90", "time": "72 h", "setting": "drug-resistant strain, blood stage", "endpoint": "IC50", "result": "354 nM"}
{"Compound": "O=C1C(NCCc2c[nH]c3ccccc23)=CC2=NCCc3c[nH]c1c32", "strain": "3D7", "setting": "blood stage", "endpoint": "IC50", "result": "160 nM"}
{"Compound": "O[C@H](CN[C@H](COCC1CC1)Cc1ccccc1)c1cc(Cl)cc2c1-c1ccc(Cl)cc1C2", "strain": "W2", "time": "48 h", "setting": "drug-resistant strain, blood stage", "endpoint": "IC50", "result": "2.8 nM"}
